Screening results deposited in PubChem by several laboratories.
Measles CPE – protection of cells from measles virus | Measles virus-infected cells, CPE protection, absorbance | protection (pct of control), % at 4 µM | 140,000 tested, 1.5% active; in the data active means protection mostly above about 24%, no sharp cut-off; inactive means mostly below about 26%
Yeast life ext – extends the lifespan of yeast; S. cerevisiae growth with nicotinamide, OD615; deaD strain in restrictive glucose medium; inhibition of the nicotinamide effect, % at 10 µM; 130,000 tested, 0.68% active; AID 775;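 active means inhibition above a set limit, placed 3 SD over the median of all compounds, cut at about 26% in these data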;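 further: 0% = nicotinamide-treated wells and 100% = cells grown without nicotinamide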
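Test system – modified budding yeast, DeaD strain · Compound – single dose 10 µM compound, 0.25% DMSO · Times – culture preincubation 4 h, compound exposure 48 h, both 30 °C · Detection – optical density (absorbance) at 615 nm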
RAM network inh – yeast RAM network inhibition | inhibition, % at 50 µM | 190,000 tested, 1.8% active | AID 868 | S. cerevisiae dse1pr::URA3 reporter, 5-FOA growth OD615, 2 d; analog-sensitive cbk1-as2 kinase mutant strain;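 active means inhibition above a set limit, 3 SD over mean compound inhibition, cut at about 8.4% in these data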;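 further: 0% = DMSO-only wells with no growth and 100% = 10 µM 1-NA-PP1 full growth; inhibition rescues growth on 5-FOA so higher OD means more RAM inhibition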
BB579 growth dn – reduces growth of yeast BB579 in restrictive medium. S. cerevisiae BB579 growth, OD615, 48 h. inhibition, % at 10 µM. 140,000 tested, 0.51% active. AID 804;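 active means inhibition above a set limit, 3 SD over the mean compound inhibition, cut at about 44% in these data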
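System: Saccharomyces cerevisiae DeaD strain BB579, replicative lifespan model yeast | Buffer or medium: Restrictive glucose-based CSMM-D medium | Times: 4 h preincubation and 48 h exposure at 30 °C | Detection: OD615 turbidity measurement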
Starred values were filed as active, the others as inactive. Compounds with a hit are over-represented: about 3.8% of the library has one in this group of screens.

Results for COc1ccc(/C=N/Nc2nc(Nc3ccccc3)nc(N3CCCCC3)n2)cc1OC ?
Measles CPE: 4.9; Yeast life ext: -11.0; RAM network inh: 0.0; BB579 growth dn: -49.1

Results for COc1cccc(Oc2cn[nH]c2-c2ccc(OC)cc2O)c1 ?
Measles CPE: 13.0; Yeast life ext: -21.8; RAM network inh: -2.1; BB579 growth dn: -21.1

Results for CCOc1ccc(-c2nnn(CC(=O)c3ccc4c(c3)OCCO4)n2)cc1 ?
Measles CPE: 9.4; Yeast life ext: -12.6; RAM network inh: 5.7; BB579 growth dn: -35.3

How did CN(C)c1ccc(C(=O)c2ccccc2C(=O)O)c(O)c1 do in these assays?
Measles CPE: 5.1; Yeast life ext: -0.2; RAM network inh: 0.6; BB579 growth dn: -5.1

Results for N/C(=N\OC(=O)CCCN1C(=O)c2ccccc2C1=O)c1ccc(Cl)cc1 ?
Measles CPE: 40.9*; Yeast life ext: -13.2; RAM network inh: 7.7; BB579 growth dn: -16.4

How did COc1ccccc1OCCCc1c(C)n[nH]c1C do in these assays?
Measles CPE: 14.1; Yeast life ext: -30.1; RAM network inh: -0.9; BB579 growth dn: 99.6*

What do the screens show for `O=C(Nc1ccc(S(=O)(=O)Nc2ccc(Cl)cc2)cc1)C1CCCO1` (stereo not drawn)?
Measles CPE: 39.6*; Yeast life ext: -10.2; RAM network inh: -1.4; BB579 growth dn: -72.7

Results for O=C(COc1cccnc1[N+](=O)[O-])Nc1ccc2c(c1)OC(F)(F)O2 ?
Measles CPE: 4.2; Yeast life ext: -8.3; RAM network inh: 4.3; BB579 growth dn: -15.4

How did Cc1cc(OC2CCCCC2)nc(-c2ccccc2O)n1 do in these assays?
Measles CPE: 3.4; Yeast life ext: -6.2; RAM network inh: 1.6; BB579 growth dn: -21.6

Results for CCOC(=O)c1ccc(NC(=O)CN2C(=O)C(CC)SC(CC)C2=O)cc1 (stereo not drawn) ?
Measles CPE: 31.2; Yeast life ext: 4.7; RAM network inh: 9.6*; BB579 growth dn: -22.3

Results for CC1(C)c2ssc(=S)c2-c2ccccc2N1C(=O)CSC1=NCCS1 ?
Measles CPE: 37.5*; Yeast life ext: -18.8; RAM network inh: 2.2; BB579 growth dn: -45.1

How did COc1ccccc1-c1nc2cc3ccccc3cc2nc1-c1ccccc1 do in these assays?
Measles CPE: 3.6; Yeast life ext: 4.4; RAM network inh: 10.8*; BB579 growth dn: -57.4

What do the screens show for `C=CCOc1ccccc1CNCc1cccnc1`?
Measles CPE: 5.2; Yeast life ext: -3.0; RAM network inh: 0.8; BB579 growth dn: -12.8

How did COc1cc(-c2nc3c(c(C)nn3-c3ccccc3)c3cc(OC)c(OC)cc23)ccc1O do in these assays?
Measles CPE: 5.1; Yeast life ext: -7.0; RAM network inh: 8.9*; BB579 growth dn: -57.0

Results for COc1ccc(C(=O)Nn2c(SCc3ccc([N+](=O)[O-])cc3)nc3ccccc3c2=O)cc1 ?
Measles CPE: 12.3; Yeast life ext: -2.2; RAM network inh: 3.5; BB579 growth dn: -25.1

What do the screens show for `CC(C)(C)n1nnnc1C(c1cccs1)N(Cc1ccccc1)Cc1ccco1` (stereo not drawn)?
Measles CPE: 11.4; Yeast life ext: 1.6; RAM network inh: 9.6*; BB579 growth dn: -17.5

Results for COc1ccc(N(C)S(=O)(=O)c2cccc(C(=O)NC3CCCCC3C)c2)cc1 (stereo not drawn) ?
RAM network inh: 1.4

What do the screens show for `O=C(c1ccco1)N(CCC(c1ccccc1)c1ccco1)Cc1ccc(F)cc1` (stereo not drawn)?
Measles CPE: 37.1*; Yeast life ext: -6.2; RAM network inh: 7.5; BB579 growth dn: -23.4

What do the screens show for `O=C(COC(=O)c1ccc(CNS(=O)(=O)c2ccc(F)c(Cl)c2)cc1)NCC1CCCCC1`?
Measles CPE: 6.3; Yeast life ext: 5.0; RAM network inh: 9.0*; BB579 growth dn: -40.3

What do the screens show for `Cc1cccc(NC(=O)CSc2nc3[nH]ncc3c(=O)[nH]2)c1C`?
Measles CPE: 21.4; Yeast life ext: 2.1; RAM network inh: 11.0*; BB579 growth dn: -29.1

Results for C=CCN=C1SC(C)(C)C(=O)N1S(=O)(=O)c1ccc(C)cc1 ?
RAM network inh: -0.2

Results for CNS(=O)(=O)c1cccc(C(=O)OCC(=O)Nc2ccc(-c3nc4ccc(C)cc4s3)cc2)c1 ?
RAM network inh: 11.3*

How did COc1cc(CN2CCC(C(=O)N3CCN(c4ccccc4F)CC3)CC2)cc(OC)c1O do in these assays?
Measles CPE: 51.4*; Yeast life ext: -18.1; RAM network inh: 0.5; BB579 growth dn: -23.9

Results for CC(NC(=O)CCc1ccccc1)c1cc2c(cc1Cl)OCCO2 (stereo not drawn) ?
Measles CPE: 6.2; Yeast life ext: 1.2; RAM network inh: 2.9; BB579 growth dn: -0.7

Results for COc1ccc(C(=O)CSc2nnc(-c3cc(C)cc(C)c3)o2)cc1 ?
Measles CPE: 8.7; Yeast life ext: 1.4; RAM network inh: 10.0*; BB579 growth dn: -28.4

What do the screens show for `Cc1cc(C)c2nc(NNC(=O)c3cc(=O)c4ccccc4o3)sc2c1`?
RAM network inh: 9.5*

How did CC(=O)c1nc(N2C(=O)CC(Cc3cccc(C)c3)C2=O)sc1C (stereo not drawn) do in these assays?
Measles CPE: 42.8*; Yeast life ext: -16.3; RAM network inh: -0.9; BB579 growth dn: -6.1

Results for CNC(=S)NNC(=O)CCn1nc(C)c(Br)c1C ?
Measles CPE: 20.2; Yeast life ext: -12.3; RAM network inh: 1.5; BB579 growth dn: -49.1

What do the screens show for `Cc1nn(CCC(=O)NNC(=S)NCC(C)C)c(C)c1Br`?
Measles CPE: 32.9*; Yeast life ext: -3.4; RAM network inh: 0.6; BB579 growth dn: -11.3

How did CCOC(=O)C1=C(CC)OC(N)=C(C#N)C1c1ccc(NC(C)=O)cc1 (stereo not drawn) do in these assays?
Measles CPE: 30.5*; Yeast life ext: 1.8; RAM network inh: 1.7; BB579 growth dn: -37.6

What do the screens show for `Cc1cccc(-c2nsc(SCC(=O)Nc3ccc4c(c3)OCO4)n2)c1`?
Measles CPE: 11.5; Yeast life ext: 0.9; RAM network inh: 4.4; BB579 growth dn: -20.0

How did COc1ccccc1N(CC(=O)Nc1ccc(S(=O)(=O)N2CCCCC2)cc1)S(C)(=O)=O do in these assays?
Measles CPE: 64.9*; RAM network inh: 1.5; BB579 growth dn: -19.6

Results for COc1ccc(CCN2C(=O)CC(NNC(=O)c3ccccc3Br)C2=O)cc1OC (stereo not drawn) ?
Measles CPE: 10.9; Yeast life ext: 2.3; RAM network inh: 3.9; BB579 growth dn: -8.8

How did Cc1cnc(C(=O)OCC(=O)Nc2oc(-c3ccccc3)c(-c3ccccc3)c2C#N)cn1 do in these assays?
Measles CPE: 12.5; Yeast life ext: -7.2; RAM network inh: 4.7; BB579 growth dn: -2.5

How did CN(c1cccc(NC(=O)COc2ccc(Cl)cc2Cl)c1)S(C)(=O)=O do in these assays?
Measles CPE: 1.7; RAM network inh: 8.8*; BB579 growth dn: -22.6

Results for COC(=O)C1=C(C)NC(=O)NC1c1ccc(N2CCC(c3ccccc3)=N2)cc1 (stereo not drawn) ?
RAM network inh: 7.6

How did Cn1ccnc1SCC(=O)Nc1ccc(F)c([N+](=O)[O-])c1 do in these assays?
RAM network inh: 2.7

How did CN1C(c2ccc(F)cc2)=CS/C1=C(\C#N)c1nnc2n1-c1ccccc1SC2 do in these assays?
Measles CPE: 30.9*; Yeast life ext: -21.3; RAM network inh: 2.3; BB579 growth dn: -16.6

How did O=C(CCN1CCN(c2ccccc2)CC1)NNC(=S)Nc1ccccc1Cl do in these assays?
RAM network inh: 0.4

Results for OCCCc1nc2n(n1)C(c1cccs1)C=C(c1ccccc1)N2 (stereo not drawn) ?
Measles CPE: 63.8*; Yeast life ext: -9.8; RAM network inh: 0.3; BB579 growth dn: -19.6
